The text below walks through data of ChEMBL document CHEMBL5108090, “Structure-activity relationship study of PROTACs against hematopoietic prostaglandin D2 synthase” (RSC Med Chem, 2022).

Calls of active or inactive are those of the source. The rule behind the calls is not given here.

Test [1] deals with T1, Protein cereblon/Hematopoietic prostaglandin D synthase (Homo sapiens, UniProt O60760+Q96SW2). In words: PROTAC activity at CRBN/H-PGDS in human KU812 cells assessed as reduction in A23187-stimulated PGD2 levels at 10 nM preincubated for 24 hrs followed by A23187 stimulation for 30 mins by ELISA analysis relative to control. It is filed as cell-based. The following applies: KU812 cell line, time 24.5 hrs. A digest of the protocol:
(§1)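 KU812 cells (human CML; RPMI-1640, 10% FBS, penicillin–streptomycin) were treated with compound for 24 h. They were then stimulated with 5 μM calcium ionophore A23187 for 30 min. PGD2 in the culture medium was quantified by PGD2-MOX ELISA per the kit instructions.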
On the technique in general: An ELISA detects its analyte on a solid surface through an enzyme-linked reagent.
Target sequence in this assay (O60760 whole entry, looked up): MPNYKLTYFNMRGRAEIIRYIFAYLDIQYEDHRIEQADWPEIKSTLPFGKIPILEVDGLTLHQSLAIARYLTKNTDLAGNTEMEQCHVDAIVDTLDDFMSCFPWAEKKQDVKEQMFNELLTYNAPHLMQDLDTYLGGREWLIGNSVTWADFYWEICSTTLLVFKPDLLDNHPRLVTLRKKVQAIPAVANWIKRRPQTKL
Target sequence in this assay (Q96SW2 whole entry, looked up): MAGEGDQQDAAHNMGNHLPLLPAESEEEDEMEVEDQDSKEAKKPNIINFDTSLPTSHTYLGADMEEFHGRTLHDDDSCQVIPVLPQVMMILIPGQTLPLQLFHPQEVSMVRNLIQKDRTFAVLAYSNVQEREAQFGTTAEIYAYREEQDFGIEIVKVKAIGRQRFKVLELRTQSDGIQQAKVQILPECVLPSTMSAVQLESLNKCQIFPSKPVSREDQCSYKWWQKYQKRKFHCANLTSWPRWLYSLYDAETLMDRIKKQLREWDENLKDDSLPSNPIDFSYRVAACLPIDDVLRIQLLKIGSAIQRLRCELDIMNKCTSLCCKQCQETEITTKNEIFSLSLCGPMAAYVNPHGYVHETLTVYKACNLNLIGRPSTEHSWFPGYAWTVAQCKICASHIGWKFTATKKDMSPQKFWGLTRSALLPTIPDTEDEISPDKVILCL

Test [2] addresses T1, Protein cereblon/Hematopoietic prostaglandin D synthase. In words: PROTAC activity at CRBN/H-PGDS in human KU812 cells assessed as reduction in H-PGDS levels at 1 nM incubated for 6 hrs by Western blotting analysis. The following applies: KU812 cell line. The test is classed as cell-based. The method in brief:
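KU812 cells were exposed to compound for 6 h, with MG132 or MLN7243 co-treatment or ligand competition in some arms. Lysates in SDS buffer were boiled and equal protein by BCA was run on SDS-PAGE. Blots used anti-H-PGDS and anti-β-actin with ECL detection. H-PGDS/β-actin was normalized to the DMSO control (100%); mean ± SEM, n = 3.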
(In general: A western blot detects proteins with antibodies after separation by electrophoresis.)
Target sequence in this assay (O60760 whole entry, looked up): as the sequence (O60760 whole entry, looked up) above
Target sequence in this assay (Q96SW2 whole entry, looked up): as the sequence (Q96SW2 whole entry, looked up) above

The target is the same in test [3]. The test can be described thus: PROTAC activity at CRBN/H-PGDS in human KU812 cells assessed as reduction in H-PGDS levels incubated for 24 hrs by Western blotting analysis. It is filed as cell-based, KU812 cell line. The method in brief:
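KU812 cells were incubated with a compound concentration series for 24 h. SDS lysates (equal protein) were blotted for H-PGDS and β-actin with ECL quantification. The H-PGDS/actin ratio was set relative to DMSO (100%); mean ± SEM, n = 3. DC50 came from a linear fit through the three points spanning 50% protein level.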
Target sequence in this assay (O60760 whole entry): as the sequence (O60760 whole entry, looked up) above
Target sequence in this assay (Q96SW2 whole entry): as the sequence (Q96SW2 whole entry, looked up) above

In test [4] the target is T2, Hematopoietic prostaglandin D synthase (Homo sapiens, UniProt O60760). The test can be described thus: Binding affinity to recombinant human H-PGDS incubated for 1 hrs by competitive fluorescence polarization assay. A digest of the protocol: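 Competitive FP assay using a commercial kit. Recombinant human H-PGDS, glutathione and fluorescent probe in assay buffer. Compounds were added from DMSO stocks at final 2.50 μM to 2.44 nM (11 points), in triplicate, for 1 h at room temperature. Read at ex 470/em 530 nm in mP. IC50 is the concentration giving a 50% mP reduction, from a semi-log plot.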
T2 sequence (O60760 whole entry): as the sequence (O60760 whole entry, looked up) above
(In general: Fluorescence polarisation rises when a labelled molecule tumbles more slowly, as on binding a larger partner.)

The target in test [5] is T2, Hematopoietic prostaglandin D synthase. In words: Inhibition of H-PGDS in human KU812 cells assessed as reduction in A23187-stimulated PGD2 levels at 10 nM preincubated for 24 hrs followed by A23187 stimulation for 30 mins by ELISA analysis. It is filed as cell-based. The following applies: KU812 cell line, time 24.5 hrs. A digest of the protocol: as §1

The IC50 is the concentration that gives 50% inhibition. In the case of `O=C1CCC(N2C(=O)c3ccc(N4CCN(C(=O)C5CCN(c6ccc(NC(=O)c7cnc(Oc8ccccc8)nc7)cc6)CC5)CC4)cc3C2=O)C(=O)N1` (configuration not stated), the result in test [1] and in test [2] was Active. Also, the DC50 in test [3] was 0.0276 nM. The IC50 in test [4] stood at 196 nM.
Turning to `Cn1cccc1C(=O)N1CCN(C(=O)Nc2ccc(N3CCC(C(=O)N4CCN(c5ccc6c(c5)C(=O)N(C5CCC(=O)NC5=O)C6=O)CC4)CC3)cc2)CC1` (configuration not stated), in test [1], the outcome was Active. Moreover, the DC50 in test [3] was 0.0238 nM. The half-maximal inhibitory concentration (IC50) in test [4] came out at 124 nM.
For `O=C1CCC(N2C(=O)c3cccc(N4CCN(C(=O)C5CCN(c6ccc(NC(=O)c7cnc(Oc8ccccc8)nc7)cc6)CC5)CC4)c3C2=O)C(=O)N1` (configuration not stated) the same measures were “Active”, 0.0187 nM and 116 nM.
Turning to `O=C(Nc1ccc(N2CCC(C(=O)N3CCOCC3)CC2)cc1)c1cnc(Oc2ccccc2)nc1`, in test [5], the inhibition entry is “Active”. Also, in test [4], the IC50 was 211 nM.
`Cn1cccc1C(=O)N1CCN(C(=O)Nc2ccc(N3CCC(C(=O)N4CCN(c5cccc6c5C(=O)N(C5CCC(=O)NC5=O)C6=O)CC4)CC3)cc2)CC1` (configuration not stated): the outcome in test [1] was Active. In addition, the DC50 in test [3] was 0.0714 nM. In test [4], the half-maximal inhibitory concentration (IC50) is 78.1 nM.
For the molecule `Cn1cccc1C(=O)N1CCN(C(=O)Nc2ccc(N3CCC(C(=O)N4CCOCC4)CC3)cc2)CC1`, the inhibition result in test [5] is “Active”. In test [4], the IC50 was found to be 134 nM.
